Measurements gathered from unrelated publications.
Compare with care: the assays were run in different laboratories. Values after ≈ are worked out from the molar mass of the structure shown.

The MIC of O=C(N[C@H](CO)[C@H](O)c1ccc([N+](=O)[O-])cc1)C(Cl)Cl is reported as 1.25 to 2.5 µM (≈ 0.404 to 0.808 µg/mL) (Vibrio alginolyticus; microbial growth; 24 h).
C=C(COCc1ccc(F)cc1)[C@@H]1CC[C@@H](C)C[C@H]1OCc1ccc(F)cc1 has an inhibition of 61.5% (HeLa; cell growth or viability, MTT; 30 µM, 72 h).
The EC50 of C=CC(=O)NC1CCN(c2ncc3ncnc(Nc4ccc(Oc5ccc6c(c5)ncn6C)c(C)c4)c3n2)CC1 is reported as 10.2 nM (SNU-216; cell growth or viability).
The MIC of CN[C@H](CC(C)C)C(=O)N[C@H]1C(=O)N[C@@H](CC(N)=O)C(=O)N[C@H]2C(=O)N[C@H]3C(=O)N[C@H](C(=O)N[C@H](C(=O)O)c4cc(O)cc(O)c4-c4cc3ccc4O)[C@H](O)c3ccc(c(Cl)c3)Oc3cc2cc(c3O[C@@H]2O[C@H](CO)[C@@H](O)[C@H](O)[C@H]2O[C@H]2C[C@](C)(N)[C@H](O)[C@H](C)O2)Oc2ccc(cc2Cl)[C@H]1O is reported as 2 µM (≈ 2.9 µg/mL) (Enterococcus faecalis; microbial growth; ATCC29212).
CN[C@@H]1[C@@H](O[C@H]2O[C@H](CO)[C@@H](N)[C@H](O)[C@H]2O)OC2C[C@@H](N)[C@@H](O[C@H]3[C@H](O)[C@@H](O)[C@H](N)C[C@@H]3N)OC2[C@@H]1O (stereo partly shown) has an MIC of > 40 µM (Vibrio alginolyticus; microbial growth; 24 h).
With Cc1nc(NC(=S)NCc2ccco2)nc(-c2ccccc2)c1C(=O)N1CCC(C(=O)O)CC1 the IC50 was 180 nM (Leishmania major; parasite growth, resazurin; promastigote).
The inhibition of C[C@@H]1CC[C@@H]([C@@](O)(CNCc2ccccc2)COCc2ccccc2)[C@H](OCc2ccccc2)C1 is reported as 98.2% (HeLa; cell growth or viability, MTT; 30 µM, 72 h).
O=C(NC(=S)Nc1cccc(O)c1)c1cccs1 has an IC50 of 290 nM (Leishmania major; parasite growth, resazurin; promastigote).
COc1ccc(COC[C@@](O)(CNCc2ccccc2)[C@@H]2CC[C@@H](C)C[C@H]2OCc2ccc(OC)cc2)cc1 gave an inhibition of 93.8% (HeLa; cell growth or viability, MTT; 10 µM, 72 h).
O=C(NC(=S)Nc1ccccc1O)c1ccco1 gave an IC50 of 6080 nM (Leishmania major; parasite growth, resazurin; promastigote).
For C[C@@H]1CC[C@@H]([C@](C)(O)CNCc2ccc(F)cc2)[C@H](OCc2ccccc2)C1, the inhibition was 60.1% (HeLa; cell growth or viability, MTT; 30 µM, 72 h).
O=C(NC(=S)Nc1nccs1)c1ccco1 has an IC50 of 12900 nM (Leishmania major; parasite growth, resazurin; promastigote).
With Cc1cc(NC(=O)C=Cc2ccccc2)cc(-c2ccnc(N3CCC(CO)CC3)c2)c1 the inhibition was 81.8% (HeLa; cell growth or viability, MTT; 5 µM).
